In ChEMBL document CHEMBL3351274, “Sensitization of tumor necrosis factor-related apoptosis-inducing ligand (TRAIL)-resistant primary prostate cancer cells by isoegomaketone from Perilla frutescens” (J Nat Prod, 2014):
Active and inactive are the calls of the source. No cut-off for these calls is given here.

Key:
Homo sapiens [1] = species on record: Homo sapiens; test: Induction of apoptosis in human RC-58T/h/SA#4 cells assessed as cytochrome C level in mitochondria at 20 uM after 24 hrs by immunoblotting analysis relative to untreated control; format: functional, cell-based
Method in brief: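 Cells grown in DMEM/10% FBS at 37 °C, 5% CO2, then treated 24 h with compound (20 μM) with or without TRAIL (100 ng/mL). Whole lysates were used for Bax and Bcl-2. Cytosolic and mitochondrial fractions were prepared with a mitochondria isolation kit for AIF and cytochrome c. Blotting used 10 μg protein/lane, 12% SDS-PAGE, nitrocellulose, overnight primary antibody at 4 °C and ECL detection.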

Homo sapiens [2] = species on record: Homo sapiens; test: Sensitization of TRAIL-induced apoptosis in human RC-58T/h/SA#4 cells assessed as cytochrome C level in mitochondria at 20 uM after 24 hrs by immunoblotting analysis relative to untreated control; format: functional, cell-based
Method in brief: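 Cells given 20 μM compound and/or 100 ng/mL TRAIL for 24 h. Mitochondrial and cytosolic fractions prepared with a mitochondria isolation kit. Fractions resolved by 12% SDS-PAGE at 10 μg/lane and immunoblotted with anti-cytochrome c or anti-AIF overnight at 4 °C, then HRP secondary and ECL detection.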

[3] = Induction of apoptosis in human RC-58T/h/SA#4 cells assessed as DR4 expression at 5 uM after 24 hrs by immunoblotting analysis relative to untreated control; format: functional
[4] = Induction of apoptosis in human RC-58T/h/SA#4 cells assessed as DR4 expression at 10 uM after 24 hrs by immunoblotting analysis relative to untreated control; format: functional
[5] = Induction of apoptosis in human RC-58T/h/SA#4 cells assessed as DR4 expression at 40 uM after 24 hrs by immunoblotting analysis relative to untreated control; format: functional
[6] = Induction of apoptosis in human RC-58T/h/SA#4 cells assessed as DR5 expression at 5 uM after 24 hrs by immunoblotting analysis relative to untreated control; format: functional
[7] = Induction of apoptosis in human RC-58T/h/SA#4 cells assessed as DR5 expression at 20 uM after 24 hrs by immunoblotting analysis relative to untreated control; format: functional
[8] = Induction of apoptosis in human RC-58T/h/SA#4 cells assessed as DR4 expression at 20 uM after 18 hrs by immunoblotting analysis relative to untreated control; format: functional
[9] = Induction of apoptosis in human RC-58T/h/SA#4 cells assessed as DR4 expression at 20 uM after 24 hrs by immunoblotting analysis relative to untreated control; format: functional
[10] = Induction of apoptosis in human RC-58T/h/SA#4 cells assessed as DR5 expression at 20 uM after 3 hrs by immunoblotting analysis relative to untreated control; format: functional
[11] = Induction of apoptosis in human RC-58T/h/SA#4 cells assessed as DR5 expression at 20 uM after 12 hrs by immunoblotting analysis relative to untreated control; format: functional
[12] = Sensitization of TRAIL-induced apoptosis in human RC-58T/h/SA#4 cells assessed as procaspase-8 activation at 20 uM after 24 hrs by immunoblotting analysis in presence of Dr5 Fc chimera relative to untreated control; format: functional
Method in brief: (§1)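 Cells pretreated 2 h with 100 ng/mL DR5 Fc chimera, then given 20 μM compound and/or 100 ng/mL TRAIL for 24 h. Total lysates immunoblotted (12% SDS-PAGE, nitrocellulose) for caspase-3, -8, -9 and PARP cleavage, with HRP secondary and ECL detection.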

[13] = Sensitization of TRAIL-induced apoptosis in human RC-58T/h/SA#4 cells assessed as procaspase-3 activation at 20 uM after 24 hrs by immunoblotting analysis in presence of Dr5 Fc chimera relative to untreated control; format: functional; method in brief: as §1
Homo sapiens [14] = species on record: Homo sapiens; test: Induction of apoptosis in human RC-58T/h/SA#4 cells assessed as CHOP expression after 3 to 24 hrs by immunoblotting analysis relative to untreated control; format: functional, cell-based
Method in brief: (§2)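 RC-58T/h/SA#4 cells seeded at 5 × 10^4 cells/mL and cultured 24 h, then given compound across a concentration series or at fixed dose over a time course. Lysates were quantified by BCA. 10 μg protein/lane run on 12% SDS-PAGE and transferred to nitrocellulose. Blots probed for p53, CHOP and β-actin with HRP secondary and ECL.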

[15] = Induction of apoptosis in human RC-58T/h/SA#4 cells assessed as p53 expression at 40 uM after 24 hrs by immunoblotting analysis relative to untreated control; format: functional
Method in brief: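 RC-58T/h/SA#4 cells (DMEM, 10% FBS, 37 °C, 5% CO2) exposed to the compound over a concentration range or time course. Lysates run on 12% SDS-PAGE at 10 μg protein/lane, transferred to nitrocellulose and blocked with BSA. Blots probed overnight at 4 °C with anti-p53, then HRP secondary antibody, ECL detection; β-actin as loading control.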

[16] = Induction of apoptosis in human RC-58T/h/SA#4 cells assessed as CHOP expression at 5 uM after 24 hrs by immunoblotting analysis relative to untreated control; format: functional; method in brief: as §2
[17] = Induction of apoptosis in human RC-58T/h/SA#4 cells assessed as p53 expression at 20 uM after 18 hrs by immunoblotting analysis relative to untreated control; format: functional; method in brief: as §2
[18] = Induction of apoptosis in human RC-58T/h/SA#4 cells assessed as CHOP expression at 20 uM after 3 hrs by immunoblotting analysis relative to untreated control; format: functional; method in brief: as §2
[19] = Induction of ROS generation in human RC-58T/h/SA#4 cells at 10 uM after 30 mins by flow cytometry (reference value: 1.9%); format: functional
Homo sapiens [20] = species on record: Homo sapiens; test: Sensitization of TRAIL-induced apoptosis in human RC-58T/h/SA#4 cells assessed as condensation of chromatin at 20 uM after 24 hrs by Hoechst 33258 staining-based fluorescence microscopy; format: functional, cell-based
Method in brief: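 Cells seeded at 1 × 10^6/well and given 20 μM compound and/or 100 ng/mL TRAIL for 24 h. Cells fixed in 1% glutaraldehyde and stained with 5 μg/mL Hoechst 33258 for 10 min at room temperature. Nuclear fragmentation and chromatin condensation scored by fluorescence microscopy at ×400.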

[21] = Induction of apoptosis in human RC-58T/h/SA#4 cells assessed as accumulation at Sub-G1 phase at 20 uM after 24 hrs by annexin-V/propidium iodide staining-based flow cytometry (reference value: 4.8%); format: functional
[22] = Sensitization of TRAIL-induced apoptosis in human RC-58T/h/SA#4 cells assessed as accumulation at Sub-G1 phase at 20 uM after 24 hrs by annexin-V/propidium iodide staining-based flow cytometry (reference value: 4.8%); format: functional
[23] = Induction of apoptosis in human RC-58T/h/SA#4 cells assessed as procaspase-8 activation at 20 uM after 24 hrs by immunoblotting analysis relative to untreated control; format: functional
Method in brief: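 Cells seeded at 5 × 10^4 cells/mL and cultured 24 h, then given 20 μM compound and/or 100 ng/mL TRAIL for 24 h. Whole-cell lysate made in Tris/NaCl/EDTA/NaF/pyrophosphate/PMSF/aprotinin buffer, 30 min on ice, protein measured by BCA. 12% SDS-PAGE at 10 μg/lane, nitrocellulose blot, primary antibodies (caspase-3, -8, -9, Bax, Bcl-2, PARP) overnight at 4 °C, HRP secondary, ECL.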

With `CC(C)/C=C/C(=O)c1ccoc1` the Ratio (Homo sapiens [1]) was 1.2, the Ratio (Homo sapiens [2]) was 0.5 and the Ratio [3] was 1.1. For the same compound, the Ratio [4] was 1, the Ratio [5] was 1.1 and the Ratio [6] was 1.1. For the same compound, the Ratio [7] was 1.2, the Ratio [8] was 1.1 and the Ratio [9] was 1. For the same compound, the Ratio [10] was 1.2, the Ratio [11] was 1.3 and the Ratio [12] was 0.8. For the same compound, the Ratio [13] was 0.9, the Activity (Homo sapiens [14]) was “Dose-dependent effect” and the Ratio [15] was 2.4. It also gave a Ratio [16] of 1.3, a Ratio [17] of 2.2 and a Ratio [18] of 1. The Activity [19] was 2%, the Activity (Homo sapiens [20]) was “Active” and the Activity [21] was 10.1%. For the same compound, the Activity [22] was 18% and the Ratio [23] was 1.2.
